Screens: PubChem BioAssay, SRMLSC
PTEN del growth = suppresses growth of cells with PTEN deletion; HCT116 PTEN-null viability, CellTiter-Glo, 60 h; active compounds read low; viability, % at 10 µM; 140,000 compounds, 1.2% hits; AID 827;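 active means viability at or below a set limit, 4 SD under the median of all tested compounds, cut at about 3.7% in these data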;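 further: PTEN knockout HCT116 line with beta catenin targeted HCT116 as companion control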
bCat KO growth = beta-catenin-lacking colon tumor cell growth suppression; 140,000 compounds, 1.5% hits; HCT116 beta-catenin knockout viability, CellTiter-Glo, 60 h; active compounds read low; AID 818; viability, % at 10 µM;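 active means viability at or under a set limit, the compound median less 4 SD, cut at about 6% in these data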;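 further: 0% = Hyamine 1622 control at 20 µM and 100% = untreated cell control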
H69AR growth 86K = blocks growth of human H69AR lung tumor cells. 85,000 compounds, 6% hits. H69AR lung tumor viability, ATP luminescence, 72 h; active compounds read low. AID 598. viability, % at 10 µM;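 active means viability at or below 40%; inactive means viability above 40%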;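 further: multidrug resistant small cell line overexpressing MRP-1 efflux transporter; 100% = mean luminescence of untreated control wells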
Fibroblast inh = blocks proliferation of human lung fibroblasts; LL 47 human lung fibroblast viability, ATP luminescence; active compounds read low; viability, % at 10 µM; 85,000 compounds, 1.1% hits;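 active means viability at or below 50% in the single dose screen; inactive means viability above 50%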;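 further: compound exposure lasted 72 h before the ATP readout; 100% = median luminescence of untreated cell-only wells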
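Benchmarks: Cell-only wells, no compound | Test system: LL 47 human lung fibroblasts, passage 12 or lower | Input: 1,150 cells/well | Measured by: CellTiter-Glo luminescence measuring cellular ATP | Medium: IMEM, 15% FBS supplement | Schedule: Overnight attachment after seeding, then 72 h compound exposure at 37 °C | Doses: Compound addition at 0.1% DMSO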
HUVEC prolif 384 = blocks proliferation of human endothelial cells; AID 648; HUVEC proliferation, CellTiter-Glo luminescence, 72 h; active compounds read low; 86,000 compounds, 1.1% hits; viability, % at 10 µM (by protocol);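 active means viability at or below 30%; inactive means viability above 30%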;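 further: 100% = median luminescence of DMSO-only cell control wells on each plate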
The depositor's hits bear a star. This is one part of a sample in which hits are shown more often than they occur.

`CSc1nnc(-c2sc3cc(C(F)(F)F)cnc3c2-c2ccccc2)n1C` gave PTEN del growth 27, bCat KO growth 21, H69AR growth 86K 25*, Fibroblast inh 60 and HUVEC prolif 384 65.
For CCn1c(N)c(C(=O)NC)sc1=S the results were PTEN del growth 61, bCat KO growth 55, H69AR growth 86K 20*, Fibroblast inh 97 and HUVEC prolif 384 95.
Screening CN(C)CCCNC(=O)c1ccc(-c2nc(-c3ccc(Cl)cc3)cs2)cc1 returned PTEN del growth 1.5* and bCat KO growth 1.3*.
Cc1ccsc1/C=N/NS(=O)(=O)c1ccc([N+](=O)[O-])cc1 was read as PTEN del growth 97 and bCat KO growth 93.
`Cc1cc(NCCCN)nc(-c2ccccc2O)n1` gave PTEN del growth 64, bCat KO growth 61, H69AR growth 86K 21*, Fibroblast inh 100 and HUVEC prolif 384 98.
For CCC/C(C)=N/NC(=O)c1ccccc1O the results were PTEN del growth 90 and bCat KO growth 91.
For CC1(C)CC(=O)c2cc(C(=O)NCc3ccco3)c(=O)n(-c3ccccc3)c2C1 the results were PTEN del growth 91, bCat KO growth 92, H69AR growth 86K 30*, Fibroblast inh 94 and HUVEC prolif 384 78.
For COc1ccc(C(CC(=O)c2ccc(C)cc2)C(C#N)C#N)cc1OC (stereo not drawn) the results were PTEN del growth 6 and bCat KO growth 10.
Screening CC(=O)N(C(C)=O)c1ncc2c([nH]c3ccccc32)c1C#N returned PTEN del growth 76, bCat KO growth 69, H69AR growth 86K 37*, Fibroblast inh 72 and HUVEC prolif 384 63.
Screening O=C(CN(c1cccc(C(F)(F)F)c1)S(=O)(=O)c1ccc(Cl)c([N+](=O)[O-])c1)NCc1ccccc1 returned PTEN del growth 47 and bCat KO growth 40.
C=CCOc1nc2c(c(=O)n(Cc3ccc(Cl)c(Cl)c3)c(=O)n2C)n1C was read as H69AR growth 86K 69, Fibroblast inh 96 and HUVEC prolif 384 85.
Screening CCCc1ccc(Oc2cn[nH]c2-c2ccc(O)c(C)c2O)cc1 returned PTEN del growth 52, bCat KO growth 39, H69AR growth 86K 82, Fibroblast inh 96 and HUVEC prolif 384 56.
`CN1CCOCCOCCN(C)C1=O` gave PTEN del growth 94, bCat KO growth 98, H69AR growth 86K 94, Fibroblast inh 107 and HUVEC prolif 384 108.
CC1=C(C(=O)OCc2ccc3c(c2)OCO3)C(c2ccccc2)NC(=O)N1 (stereo not drawn) was read as PTEN del growth 23, bCat KO growth 24, H69AR growth 86K 23*, Fibroblast inh 82 and HUVEC prolif 384 26*.
For COC(=O)CN1C(=O)C(O)(CC(=O)c2ccccc2)c2ccccc21 (stereo not drawn) the results were PTEN del growth 102, bCat KO growth 98, H69AR growth 86K 96, Fibroblast inh 101 and HUVEC prolif 384 85.
O=C1c2cccc3c([N+](=O)[O-])ccc(c23)C(=O)N1c1ccccn1 was read as PTEN del growth 1.4* and bCat KO growth 1.6*.
CCN(CC)C(=O)CSc1nnc(CNc2ccc(F)cc2)o1 was read as PTEN del growth 103, bCat KO growth 94, H69AR growth 86K 87, Fibroblast inh 100 and HUVEC prolif 384 96.
For COc1ccc2cc(C(c3nnnn3C3CCCCC3)N3CCCCCC3)c3nnnn3c2c1 (stereo not drawn) the results were H69AR growth 86K 35*, Fibroblast inh 87 and HUVEC prolif 384 85.
Screening CCCC(=O)Nc1cccc(-c2nc3ccccc3o2)c1 returned PTEN del growth 95, bCat KO growth 93, H69AR growth 86K 100, Fibroblast inh 97 and HUVEC prolif 384 98.
For CCN(Cc1ccccc1)S(=O)(=O)c1ccc(C(=O)Nc2nnc(C3CC3)o2)cc1 the results were PTEN del growth 14, bCat KO growth 18, H69AR growth 86K 32*, Fibroblast inh 70 and HUVEC prolif 384 69.
For CCOc1ccccc1NC(=O)C1=C(C)NC(=S)NC1c1cccs1 (stereo not drawn) the results were PTEN del growth 83 and bCat KO growth 89.
Screening Cc1ccc(C(=O)NCCSc2c(C)[nH]c3ccccc23)cc1[N+](=O)[O-] returned PTEN del growth 49 and bCat KO growth 44.
Screening Cc1ccc(-n2c(SCC(=O)Nc3nccs3)nc3c(c2=O)SCC3)cc1 returned PTEN del growth 108, bCat KO growth 92, H69AR growth 86K 67, Fibroblast inh 27* and HUVEC prolif 384 98.
Brc1ccccc1-c1nnc(COc2cccc3cccnc23)o1 was read as PTEN del growth 68, bCat KO growth 58, H69AR growth 86K 32*, Fibroblast inh 100 and HUVEC prolif 384 108.
For CCCCCCc1cc2cc(C(=O)Nc3cccc(OC)c3)c(=O)oc2cc1O the results were PTEN del growth 5 and bCat KO growth 5.3*.
N#CC1=C(N)NC(SCc2ccccc2)=C(C#N)C12CCCCC2 was read as PTEN del growth 37, bCat KO growth 16, H69AR growth 86K 11*, Fibroblast inh 60 and HUVEC prolif 384 26*.
For CCOC(=O)c1nn(-c2ccccc2C)c2nc(-c3ccc(C)cc3)c(C#N)c(=O)n12 the results were PTEN del growth 69 and bCat KO growth 62.
`COc1ccc(NC(=S)NNC(=O)Cn2nc(C(F)F)cc2C(F)F)cc1` gave PTEN del growth 100 and bCat KO growth 98.
For Cc1ccc(OCC(=O)Nc2ccc(O)c(-c3nc4ccccc4o3)c2)cc1 the results were PTEN del growth 71, bCat KO growth 86, H69AR growth 86K 13*, Fibroblast inh 54 and HUVEC prolif 384 3.0*.
For Cc1ccccc1OCC1Cc2c(nc(N)c(C#N)c2N)O1 (stereo not drawn) the results were PTEN del growth 94 and bCat KO growth 96.
Nc1c(S(=O)(=O)c2cccs2)c2nc3ccccc3nc2n1/N=C/c1cccc(O)c1 was read as PTEN del growth 2.2*, bCat KO growth 2.7*, H69AR growth 86K 4.0*, Fibroblast inh 56 and HUVEC prolif 384 4.9*.
Screening COc1ccc(CCn2c(-c3ccco3)nc3nc4ccccc4nc32)cc1 returned PTEN del growth 70, bCat KO growth 70, H69AR growth 86K 58, Fibroblast inh 95 and HUVEC prolif 384 96.
`CC(C)(C)c1cc(NC(=O)CCSc2nnc3ccccn23)cc(C(C)(C)C)c1` gave PTEN del growth 50, bCat KO growth 38, H69AR growth 86K 53, Fibroblast inh 46* and HUVEC prolif 384 46.
COc1cc2[nH]c(=O)n(CCC(=O)N3CCN(c4cccc(C)c4C)CC3)c(=O)c2cc1OC was read as PTEN del growth 99, bCat KO growth 96, H69AR growth 86K 2.4*, Fibroblast inh 89 and HUVEC prolif 384 44.
CCOC(=O)n1cc(-c2cnc(CNC(=O)C(C)(c3ccccc3)c3ccccc3)o2)c2ccccc21 was read as PTEN del growth 75 and bCat KO growth 81.
